In brackets after ≈: the same amount, converted by molar mass.
Key:
[1] = test system: Human immunodeficiency virus 1; assay: Antiviral activity against HIV1 bearing protease gene with B26 mutation infected in human MT4 cells after 5 days by MTT assay; type: functional, organism-based; conditions: Human immunodeficiency virus 1, MT4, 120 h
[2] = test system: Human immunodeficiency virus 1; assay: Antiviral activity against HIV1 bearing protease gene with P25 mutation infected in human MT4 cells after 5 days by MTT assay; type: functional, organism-based; conditions: Human immunodeficiency virus 1, MT4, 120 h
Rattus norvegicus [3] = assay: Toxicity in Gunn rat assessed as unconjugated-bilirubin level at 125 mg/kg coadministered with ritonavir measured on day 1; type: organism-based; set-up: dose 125 mg/kg; conditions: in vivo
In short: (§1)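 Gunn rats (n = 8-10 per arm) dosed orally with compound in 5% ethanol/95% propylene glycol with p-toluenesulfonic acid, together with 50 mg/kg RTV. Plasma was sampled 4 h after the first and second doses. Drug was measured by HPLC and bilirubin […]. Change in bilirubin (mg/dL) reported as mean with SD.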

Serum [4] = assay: Drug level in Gunn rat serum at 125 mg/kg coadministered with ritonavir measured on day 1; type: ADME, organism-based; set-up: dose 125 mg/kg; conditions: in vivo; in short: as §1
[5] = test system: Human immunodeficiency virus 1; assay: Antiviral activity against wild-type HIV1 pNL4-3 infected in human MT4 cells after 5 days by MTT assay; type: functional, organism-based; conditions: Human immunodeficiency virus 1, MT4, 120 h
[6] = test system: Human immunodeficiency virus 1; assay: Antiviral activity against wild-type HIV1 pNL4-3 infected in human MT4 cells after 5 days by MTT assay in presence of 50% human serum; type: functional, organism-based; conditions: Human immunodeficiency virus 1, MT4, 120 h
[7] = test system: Human immunodeficiency virus 1; assay: Antiviral activity against HIV1 bearing protease gene with A17 mutation infected in human MT4 cells after 5 days by MTT assay; type: functional, organism-based; conditions: Human immunodeficiency virus 1, MT4, 120 h
In short: (§2)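 HIV-1 A17 mutant clone carrying protease mutations L10F, V32I, M46I, I47V, Q58E and I84V, generated by in vitro serial passage under LPV/RTV. EC50 was determined in MT-4 cells. Wild-type reference strain was HIV-1 pNL4-3.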

[8] = Half life in Sprague-Dawley rat at 5 mg/kg, iv; type: ADME, organism-based; set-up: dose 5 mg/kg, route intravenous; conditions: in vivo
In short: (§3)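 Male Sprague-Dawley-derived rats (n = 3) dosed iv or by oral gavage with 5 mg/mL solutions in 5% dextrose containing 20% ethanol, 30% propylene glycol and methanesulfonic acid equivalents. Plasma was sampled at 10 time points over 8 h, extracted into ethyl acetate/hexane and analysed by reversed-phase HPLC with internal standard. AUC in µg·h/mL.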

[9] = Clearance in Sprague-Dawley rat at 5 mg/kg, iv; type: ADME, organism-based; set-up: dose 5 mg/kg, route intravenous; conditions: in vivo; in short: as §3
[10] = Oral bioavailability in Sprague-Dawley rat at 5 mg/kg; type: ADME, organism-based; conditions: in vivo; in short: as §3
[11] = AUC in Sprague-Dawley rat at 5 mg/kg, po; type: ADME, organism-based; set-up: dose 5 mg/kg, route oral; conditions: plasma; in short: as §3
[12] = AUC in Sprague-Dawley rat at 5 mg/kg, po in presence of ritonavir; type: ADME, organism-based; set-up: dose 5 mg/kg, route oral; conditions: plasma; in short: as §3
[13] = AUC in dog at 5 mg/kg, po; type: ADME, organism-based, Canis lupus familiaris; set-up: dose 5 mg/kg, route oral; conditions: plasma
In short: (§4)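 Male and female beagle dogs (n = 3) given oral gavage doses formulated as 5 mg/mL solutions in 5% dextrose with 20% ethanol, 30% propylene glycol and methanesulfonic acid, alone or with RTV (2.5 or 5 mg/kg). Plasma was taken at 12 time points over 12 h, extracted with ethyl acetate/hexane and analysed by reversed-phase HPLC with internal standard. AUC in µg·h/mL; Cmax and C12h in µg/mL.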

[14] = Cmax in dog at 5 mg/kg, po; type: ADME, organism-based, Canis lupus familiaris; set-up: dose 5 mg/kg, route oral; conditions: in vivo; in short: as §4
[15] = AUC in dog at 5 mg/kg, po coadministered with 2.5 mg/kg ritonavir; type: ADME, organism-based, Canis lupus familiaris; conditions: plasma; in short: as §4
[16] = Cmax in dog at 5 mg/kg, po coadministered with 2.5 mg/kg ritonavir; type: ADME, organism-based, Canis lupus familiaris; set-up: dose 5 mg/kg, route oral; conditions: in vivo; in short: as §4
[17] = Concentration of drug after 12 hrs in dog at 5 mg/kg, po coadministered with 2.5 mg/kg ritonavir; type: ADME, organism-based, Canis lupus familiaris; conditions: in vivo, read-out: Drug uptake; in short: as §4
[18] = AUC in dog at 5 mg/kg, po coadministered with 5 mg/kg ritonavir; type: ADME, organism-based, Canis lupus familiaris; conditions: plasma; in short: as §4
[19] = Cmax in dog at 5 mg/kg, po coadministered with 5 mg/kg ritonavir; type: ADME, organism-based, Canis lupus familiaris; set-up: dose 5 mg/kg, route oral; conditions: in vivo; in short: as §4
[20] = Concentration of drug after 12 hrs in dog at 5 mg/kg, po coadministered with 5 mg/kg ritonavir; type: ADME, organism-based, Canis lupus familiaris; conditions: in vivo, read-out: Drug uptake; in short: as §4
[21] = Solubility at pH 7.4; type: physicochemical; conditions: buffer
In short: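 Solubility measured in µg/mL at pH 7.4 and 25 °C.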

[22] = Protein binding in human plasma by equilibrium dialysis; type: ADME, cell-free; conditions: read-out: PB (converted)
In short: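 Percentage bound in human plasma, determined by equilibrium dialysis.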

Cytochrome P450 1A2 = molecular target: T1, Cytochrome P450 1A2 (Homo sapiens, UniProt P05177); assay: Inhibition of CYP1A2 assessed as phenacetin O-deethylation; type: ADME
T1 sequence (P05177 whole entry): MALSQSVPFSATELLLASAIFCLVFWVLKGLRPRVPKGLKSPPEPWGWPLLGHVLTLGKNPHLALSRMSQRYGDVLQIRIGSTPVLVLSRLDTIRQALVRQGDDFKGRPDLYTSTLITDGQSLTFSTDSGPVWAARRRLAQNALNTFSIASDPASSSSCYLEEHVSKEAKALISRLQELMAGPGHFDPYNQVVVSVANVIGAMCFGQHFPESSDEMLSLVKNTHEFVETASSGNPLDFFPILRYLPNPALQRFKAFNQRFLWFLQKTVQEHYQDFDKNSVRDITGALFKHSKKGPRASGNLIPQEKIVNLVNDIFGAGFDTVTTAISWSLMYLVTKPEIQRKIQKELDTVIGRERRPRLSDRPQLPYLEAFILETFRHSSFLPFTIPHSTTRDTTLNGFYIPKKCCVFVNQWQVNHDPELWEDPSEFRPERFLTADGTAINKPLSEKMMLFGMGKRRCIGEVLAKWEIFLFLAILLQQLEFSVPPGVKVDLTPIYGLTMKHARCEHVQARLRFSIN
In short: (§5)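 CYP inhibition in vitro, with probe reactions of phenacetin O-deethylation (CYP1A2), tolbutamide hydroxylation (CYP2C9), S-mephenytoin hydroxylation (CYP2C19) and dextromethorphan O-demethylation (CYP2D6). Reported as IC50 in µM.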

Cytochrome P450 2C9 = Cytochrome P450 2C9 (Homo sapiens, UniProt P11712); assay: Inhibition of CYP2C9 assessed as Tolbutamide hydroxylation; type: ADME; in short: as §5
Chain of Cytochrome P450 2C9 (P11712 whole entry): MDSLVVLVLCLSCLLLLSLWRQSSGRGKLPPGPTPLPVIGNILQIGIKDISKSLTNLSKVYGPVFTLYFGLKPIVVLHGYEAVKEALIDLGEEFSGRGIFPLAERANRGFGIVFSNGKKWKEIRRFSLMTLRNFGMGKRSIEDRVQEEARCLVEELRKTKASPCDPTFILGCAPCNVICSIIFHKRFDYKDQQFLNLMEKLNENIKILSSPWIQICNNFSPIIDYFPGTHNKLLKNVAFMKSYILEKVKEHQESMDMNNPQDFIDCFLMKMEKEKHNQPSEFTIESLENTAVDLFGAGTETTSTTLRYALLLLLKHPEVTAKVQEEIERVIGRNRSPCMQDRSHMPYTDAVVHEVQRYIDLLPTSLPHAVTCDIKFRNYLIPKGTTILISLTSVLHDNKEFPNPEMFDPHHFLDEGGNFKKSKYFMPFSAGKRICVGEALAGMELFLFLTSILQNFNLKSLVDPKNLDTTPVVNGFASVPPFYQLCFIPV

Cytochrome P450 2C19 = Cytochrome P450 2C19 (Homo sapiens, UniProt P33261); assay: Inhibition of CYP2C19 assessed as S-mephenytion hydroxylation; type: ADME; in short: as §5
Chain of Cytochrome P450 2C19 (P33261 whole entry): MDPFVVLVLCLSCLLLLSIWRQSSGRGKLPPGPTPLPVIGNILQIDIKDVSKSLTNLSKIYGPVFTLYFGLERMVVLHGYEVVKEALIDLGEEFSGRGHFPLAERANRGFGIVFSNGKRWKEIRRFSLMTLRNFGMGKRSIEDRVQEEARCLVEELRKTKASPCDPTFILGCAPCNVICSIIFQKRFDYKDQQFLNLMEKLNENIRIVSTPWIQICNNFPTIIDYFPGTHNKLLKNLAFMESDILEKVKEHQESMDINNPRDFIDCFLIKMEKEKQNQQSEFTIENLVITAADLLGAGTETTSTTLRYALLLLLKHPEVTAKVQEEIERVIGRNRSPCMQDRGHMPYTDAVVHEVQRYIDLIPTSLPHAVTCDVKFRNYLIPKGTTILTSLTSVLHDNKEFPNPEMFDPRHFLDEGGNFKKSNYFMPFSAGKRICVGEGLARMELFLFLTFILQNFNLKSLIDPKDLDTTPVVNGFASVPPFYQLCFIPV

Cytochrome P450 2D6 = Cytochrome P450 2D6 (Homo sapiens, UniProt P10635); assay: Inhibition of CYP2D6 assessed as dextromethorphan O-demethylation; type: ADME; in short: as §5
Chain of Cytochrome P450 2D6 (P10635 whole entry): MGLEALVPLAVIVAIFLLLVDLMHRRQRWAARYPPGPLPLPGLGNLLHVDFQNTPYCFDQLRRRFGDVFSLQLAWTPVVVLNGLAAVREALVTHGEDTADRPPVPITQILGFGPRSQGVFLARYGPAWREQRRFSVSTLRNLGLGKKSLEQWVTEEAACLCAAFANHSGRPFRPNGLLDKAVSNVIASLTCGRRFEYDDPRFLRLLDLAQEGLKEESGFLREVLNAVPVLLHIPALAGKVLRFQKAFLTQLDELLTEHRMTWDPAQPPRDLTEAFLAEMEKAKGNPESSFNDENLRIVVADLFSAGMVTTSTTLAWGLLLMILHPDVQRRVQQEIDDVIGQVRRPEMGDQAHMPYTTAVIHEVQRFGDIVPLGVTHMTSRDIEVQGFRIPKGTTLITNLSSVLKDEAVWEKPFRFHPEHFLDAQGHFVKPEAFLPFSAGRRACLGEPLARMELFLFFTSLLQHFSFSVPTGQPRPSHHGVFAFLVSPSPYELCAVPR

Cytochrome P450 3A4 = Cytochrome P450 3A4 (Homo sapiens, UniProt P08684); assay: Inhibition of CYP3A4 assessed as midazolam 1'- hydroxylation; type: ADME
Chain of Cytochrome P450 3A4 (P08684 whole entry): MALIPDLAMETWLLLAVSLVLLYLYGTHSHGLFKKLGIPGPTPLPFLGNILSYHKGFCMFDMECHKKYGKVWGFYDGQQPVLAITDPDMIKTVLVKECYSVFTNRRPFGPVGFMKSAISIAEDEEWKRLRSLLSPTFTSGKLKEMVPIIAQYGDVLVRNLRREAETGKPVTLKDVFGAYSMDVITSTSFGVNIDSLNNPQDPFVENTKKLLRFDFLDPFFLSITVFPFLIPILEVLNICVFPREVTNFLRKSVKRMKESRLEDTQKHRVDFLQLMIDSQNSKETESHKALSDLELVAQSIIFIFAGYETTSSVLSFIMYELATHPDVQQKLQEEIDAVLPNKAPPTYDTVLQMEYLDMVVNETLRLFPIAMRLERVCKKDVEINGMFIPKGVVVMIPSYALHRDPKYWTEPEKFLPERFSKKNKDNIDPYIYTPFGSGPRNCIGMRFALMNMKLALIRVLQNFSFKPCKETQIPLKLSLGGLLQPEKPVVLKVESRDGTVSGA
In short: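 CYP3A4 inhibition was measured as midazolam 1′-hydroxylation and expressed as Ki in nM.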

[23] = Inhibition of human pepsin
Renin = molecular target: T2, Renin (Homo sapiens, UniProt P00797); assay: Inhibition of renin
T2 sequence (P00797 whole entry): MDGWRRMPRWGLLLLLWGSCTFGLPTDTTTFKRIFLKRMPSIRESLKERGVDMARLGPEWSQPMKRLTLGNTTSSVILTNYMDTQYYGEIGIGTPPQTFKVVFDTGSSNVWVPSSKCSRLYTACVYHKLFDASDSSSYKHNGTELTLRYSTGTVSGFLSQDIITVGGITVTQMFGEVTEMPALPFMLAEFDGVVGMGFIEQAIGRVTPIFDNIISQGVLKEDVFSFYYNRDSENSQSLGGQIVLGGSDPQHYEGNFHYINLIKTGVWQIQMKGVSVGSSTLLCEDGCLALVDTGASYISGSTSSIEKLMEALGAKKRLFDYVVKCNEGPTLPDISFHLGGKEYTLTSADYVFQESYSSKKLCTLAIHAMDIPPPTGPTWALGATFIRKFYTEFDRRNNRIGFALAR

Cathepsin D = Cathepsin D (Homo sapiens, UniProt P07339); assay: Inhibition of cathepsin D
Chain of Cathepsin D (P07339 65-162 limits assumed): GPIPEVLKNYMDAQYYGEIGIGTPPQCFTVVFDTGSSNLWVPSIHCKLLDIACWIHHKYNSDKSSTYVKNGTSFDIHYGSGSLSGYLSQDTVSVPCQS
Chain of Cathepsin D (P07339 169-412 limits assumed): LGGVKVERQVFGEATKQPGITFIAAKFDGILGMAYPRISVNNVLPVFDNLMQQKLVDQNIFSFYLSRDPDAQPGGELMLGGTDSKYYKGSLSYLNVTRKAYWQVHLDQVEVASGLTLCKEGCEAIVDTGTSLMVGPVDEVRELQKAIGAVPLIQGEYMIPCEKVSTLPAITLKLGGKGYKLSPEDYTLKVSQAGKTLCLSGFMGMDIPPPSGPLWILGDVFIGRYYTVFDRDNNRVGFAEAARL

[24] = test system: Human immunodeficiency virus 1; assay: Fold resistance, ratio of EC50 for HIV1 bearing protease gene with A17 mutation to EC50 for wild-type HIV1 pNL4-3; type: functional; in short: as §2
Rattus norvegicus [25] = assay: Toxicity in Gunn rat assessed as unconjugated-bilirubin level at 250 mg/kg coadministered with ritonavir measured on day 1; type: organism-based; set-up: dose 250 mg/kg; conditions: in vivo; in short: as §1
Serum [26] = assay: Drug level in Gunn rat serum at 250 mg/kg coadministered with ritonavir measured on day 1; type: ADME, organism-based; set-up: dose 250 mg/kg; conditions: in vivo; in short: as §1
Serum [27] = assay: Drug level in Gunn rat serum at 125 mg/kg coadministered with ritonavir measured on day 2; type: ADME, organism-based; set-up: dose 125 mg/kg; conditions: in vivo; in short: as §1
[28] = Inhibition of HIV protease; set-up: species or system Human immunodeficiency virus
Rattus norvegicus [29] = assay: Toxicity in Gunn rat assessed as unconjugated-bilirubin level at 125 mg/kg coadministered with ritonavir measured on day 2; conditions: in vivo

Structure (SMILES)	EC50 [1] [nM]	EC50 [2] [nM]	Activity (Rattus norvegicus [3]) [mg/dL]	Drug uptake (Serum [4]) [µg/mL]	EC50 [5] [nM]	EC50 [6] [nM]	EC50 [7] [nM]	half-life [8] [h]	clearance [9] [mL/min/kg]	bioavailability [10] [%]	AUC [11] [ng·h/mL]	AUC [12] [ng·h/mL]	AUC [13] [ng·h/mL]	Cmax [14] [ng/mL]	AUC [15] [ng·h/mL]	Cmax [16] [ng/mL]	concentration at 12 h [17] [ng/mL]	AUC [18] [ng·h/mL]	Cmax [19] [ng/mL]	Ratio EC50 [24]	further results
COC(=O)N[C@H](C(=O)N[C@H](Cc1ccc(-c2ccccn2)cc1)C[C@H](O)[C@H](Cc1ccccc1)NC(=O)[C@@H](N1CCN(Cc2cccc(C(C)(C)O)n2)C1=O)C(C)(C)C)C(C)(C)C	25	45	0.125	9.37	3	19	10	0.5	22.5	4.9	180	12900	20	40	6720	2220	13	10600	2560		concentration at 12 h [20]: 58 ng/mL; solubility [21]: 11.3 µg/mL (≈ 13.1 µM); fraction unbound [22]: 0.018; IC50 (Cytochrome P450 1A2): > 5000 nM; IC50 (Cytochrome P450 2C9): > 5000 nM; IC50 (Cytochrome P450 2C19): > 5000 nM; IC50 (Cytochrome P450 2D6): > 5000 nM; Ki (Cytochrome P450 3A4): 66 nM; Ki [23]: 200000 nM; Ki (Renin): > 20000 nM; Ki (Cathepsin D): 540 nM
COC(=O)N[C@H](C(=O)N[C@@H](Cc1ccc(-c2ccccn2)cc1)C[C@H](O)[C@H](Cc1ccccc1)NC(=O)[C@@H](N1CCN(Cc2ccccc2OC)C1=O)C(C)(C)C)C(C)(C)C					4	17	49	1.2	36	3.1	70	9380								12	
COC(=O)N[C@H](C(=O)N[C@@H](Cc1ccc(-c2ccccn2)cc1)C[C@H](O)[C@H](Cc1ccccc1)NC(=O)[C@@H](N1CCN(Cc2cccc(C)n2)C1=O)C(C)(C)C)C(C)(C)C					13	62	15													1	Activity (Rattus norvegicus [25]): 0.233 mg/dL; Drug uptake (Serum [26]): 5.83 µg/mL
COC(=O)N[C@H](C(=O)N[C@@H](Cc1ccc(-c2ccccn2)cc1)C[C@H](O)[C@H](Cc1ccccc1)NC(=O)[C@@H](N1CCN(Cc2ccccc2)C1=O)C(C)(C)C)C(C)(C)C	140	103	0.144	2.45	2	12	22	1	19.2	3.4	150	3500	210	170	19000	3910	68	41900	5890	11	Drug uptake (Serum [27]): 5.33 µg/mL; concentration at 12 h [20]: 924 ng/mL; solubility [21]: < 0.15 µg/mL; fraction unbound [22]: 0.0034; IC50 (Cytochrome P450 1A2): > 10000 nM; IC50 (Cytochrome P450 2C9): > 10000 nM; IC50 (Cytochrome P450 2C19): > 10000 nM; IC50 (Cytochrome P450 2D6): > 10000 nM; Ki (Cytochrome P450 3A4): 18 nM; Ki [28]: 0.015 nM; Ki [23]: 177000 nM; Ki (Renin): > 4000 nM; Ki (Cathepsin D): 4300 nM; Activity (Rattus norvegicus [29]): 0.133 mg/dL
COC(=O)N[C@H](C(=O)N[C@@H](Cc1ccccc1)[C@@H](O)CN(Cc1ccc(-c2ccccn2)cc1)NC(=O)[C@@H](NC(=O)OC)C(C)(C)C)C(C)(C)C [ATAZANAVIR]	74	298			3		250														
Cc1cccc(C)c1OCC(=O)N[C@@H](Cc1ccccc1)[C@@H](O)C[C@H](Cc1ccccc1)NC(=O)[C@H](C(C)C)N1CCCNC1=O [LOPINAVIR]	3790	> 10000				152	1060													59	

— ChEMBL document CHEMBL1153436, “2-Pyridyl P1'-substituted symmetry-based human immunodeficiency virus protease inhibitors (A-792611 and A-790742) with potential for convenient dosing and reduced side effects” (J Med Chem, 2009)
